Calls of active or inactive are those of the source. The rule behind the calls is not given here.
Assays:
D(2) dopamine receptor [1] = biological target: T1, D(2) dopamine receptor (Homo sapiens, UniProt P14416)
[2] = biological target: T2, 5-hydroxytryptamine receptor 1D (Homo sapiens, UniProt P28221); test: In vitro binding affinity towards 5-hydroxytryptamine 1D receptor alpha by using [3H]5-HT as radioligand
D(2) dopamine receptor [3] = biological target: T1, D(2) dopamine receptor; test: In vitro binding affinity towards Dopamine receptor D2 by using [3H]spiperone as radioligand
D(3) dopamine receptor = D(3) dopamine receptor (Homo sapiens, UniProt P35462); test: In vitro binding affinity towards Dopamine receptor D3 by using [3H]spiperone as radioligand
Chain of D(3) dopamine receptor (P35462 whole entry): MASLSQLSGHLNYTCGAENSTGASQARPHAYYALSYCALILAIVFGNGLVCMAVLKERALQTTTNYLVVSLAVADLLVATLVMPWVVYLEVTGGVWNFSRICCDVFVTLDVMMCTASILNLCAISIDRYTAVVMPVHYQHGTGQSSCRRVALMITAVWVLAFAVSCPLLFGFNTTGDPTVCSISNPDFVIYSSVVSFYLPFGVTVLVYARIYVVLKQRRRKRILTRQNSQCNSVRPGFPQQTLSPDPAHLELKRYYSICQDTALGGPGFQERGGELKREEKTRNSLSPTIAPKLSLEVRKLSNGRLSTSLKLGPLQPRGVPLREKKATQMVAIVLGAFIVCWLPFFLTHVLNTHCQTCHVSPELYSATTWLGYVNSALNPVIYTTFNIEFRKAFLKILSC
How it was run: (§1)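 Radioligand competition binding at cloned mammalian receptors expressed in CHO-K1 cells, 1 h at room temperature, pH 7.4. D2 [3H]U86170 1 nM in 20 mM HEPES/10 mM MgSO4. D3 [3H]spiperone 0.5 nM in HEPES/MgCl2/NaCl/EDTA. Filtration and scintillation counting; 11 concentrations in duplicate; IC50 by nonlinear fit converted to Ki via Cheng–Prusoff.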

[4] = biological target: T3, 5-hydroxytryptamine receptor 1A (Mus musculus, UniProt Q64264); test: In vitro binding affinity towards 5-hydroxytryptamine 1A receptor by using [3H]-8-OH-DPAT as radioligand
T3 sequence (Q64264 whole entry): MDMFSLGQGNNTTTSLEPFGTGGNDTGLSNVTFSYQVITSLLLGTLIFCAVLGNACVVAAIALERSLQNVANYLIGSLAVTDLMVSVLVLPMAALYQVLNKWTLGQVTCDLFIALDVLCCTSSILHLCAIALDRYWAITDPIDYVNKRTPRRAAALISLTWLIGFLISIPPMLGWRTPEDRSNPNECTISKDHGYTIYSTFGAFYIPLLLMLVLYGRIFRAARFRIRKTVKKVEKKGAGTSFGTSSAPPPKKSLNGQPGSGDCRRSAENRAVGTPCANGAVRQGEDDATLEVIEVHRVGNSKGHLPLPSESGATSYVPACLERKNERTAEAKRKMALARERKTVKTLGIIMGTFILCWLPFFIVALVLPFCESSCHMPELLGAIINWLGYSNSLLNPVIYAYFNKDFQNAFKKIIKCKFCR
How it was run: as §1, with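 “7.4. Ligands: 5-HT1A [3H]-8-OH-DPAT 1 nM in 50 mM Tris/10 mM MgCl2. 5-HT1Dα/β [3H]-5-HT 1.7 nM in Tris/MgCl2/EDTA/0.1% ascorbate.” for “7.4.”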

Rattus norvegicus [5] = test: […] decrease in the accumulation of DOPA (3,4-dihydroxyphenylalanine) in rat striatal brain;Inactive at 50 uM/Kg; type: functional, organism-based
How it was run: (§2)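 Male Sprague-Dawley rats (200–300 g) pretreated with reserpine 5 mg/kg sc 18 h before test drug. Test drug sc 60 min and NSD 1015 30 min before decapitation. DOPA and 5-HTP in limbic, striatal and hemispheral brain areas determined by HPLC with electrochemical detection. ED50 (µmol/kg) is the dose producing half-maximal decrease, from sigmoidal fit to dose–response curves, with 95% confidence limits.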

Rattus norvegicus [6] = test: (§3) […] decrease in the accumulation of 5-HTP (5-uM/Kg; type: functional, organism-based
Rattus norvegicus [7] = species on record: Rattus norvegicus; test: post-synaptic activity was determined by locomotor activity (LMA) in reserpine pretreated rats and no. of counts/30 min was reported (***p<0.005); type: functional
[8] = biological target: T2, 5-hydroxytryptamine receptor 1D; test: In vitro binding affinity towards 5-hydroxytryptamine 1D receptor alpha by using [3H]-5-HT as radioligand
D(2) dopamine receptor [9] = biological target: T1, D(2) dopamine receptor; test: In vitro binding affinity towards dopamine D2 receptor by using [3H]U-86170 as radioligand
How it was run: as §1, with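 “7.4. Ligands: 5-HT1A [3H]-8-OH-DPAT 1 nM in 50 mM Tris/10 mM MgCl2. 5-HT1Dα/β [3H]-5-HT 1.7 nM in Tris/MgCl2/EDTA/0.1% ascorbate.” for “7.4.”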

Rattus norvegicus [10] = test: uM/kg; type: functional
[11] = biological target: T2, 5-hydroxytryptamine receptor 1D; test: In vitro binding affinity towards 5-HT1D alpha receptor by using [3H]5-HT as radioligand
How it was run: as §1, with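 “7.4. Ligands: 5-HT1A [3H]-8-OH-DPAT 1 nM in 50 mM Tris/10 mM MgCl2. 5-HT1Dα/β [3H]-5-HT 1.7 nM in Tris/MgCl2/EDTA/0.1% ascorbate.” for “7.4.”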

Rattus norvegicus [12] = test: […] decrease in the accumulation of DOPA (3,4-dihydroxyphenylalanine) in rat limbic brain;Inactive at 50 uM/Kg; type: functional, organism-based
How it was run: as §2

Rattus norvegicus [13] = test: as §3; type: functional, organism-based; remark: listed apart in the source
Rattus norvegicus [14] = test: […] decrease in the accumulation of DOPA (3,4-dihydroxyphenylalanine) in rat hemispheral brain;Inactive at 50 uM/Kg; type: functional, organism-based
How it was run: as §2

[15] = Oral bioavailability in rat; type: ADME, organism-based; details: in vivo
How it was run: (§4)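 Rats with arterial catheters, dosed 24 h after surgery. Dosing po by gavage after 18 h fast, or iv; doses 25 µmol/kg po and 5 µmol/kg iv. Blood sampled 5 min–12 h and analysed by GC-MS after dichloromethane extraction at pH 11, in duplicate. Bioavailability from po/iv AUC ratio; half-life estimated graphically from the elimination phase after oral dosing.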

Rattus norvegicus [16] = species on record: Rattus norvegicus; test: post-synaptic activity was determined by locomotor activity (LMA) in Non pretreated rats; type: functional
How it was run: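 Nonpretreated male Sprague-Dawley rats; test drug sc in the neck or po by gavage, n = 4. Placed singly in photocell motility meters immediately after dosing; activity recorded for 30 min. Results expressed as percent of saline controls.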

Rattus norvegicus [17] = test: […] decrease in the accumulation of DOPA (3,4-dihydroxyphenylalanine) in rat limbic brain; partial response at 50 uM/Kg; type: functional, organism-based
How it was run: as §2

Rattus norvegicus [18] = test: behavioral syndrome(flat body posture and forepaw treading) at 0.25 umol/Kg
Rattus norvegicus [19] = test: […] decrease in the accumulation of DOPA (3,4-dihydroxyphenylalanine) in rat hemispheral brain; partial response at 50 uM/Kg; type: functional, organism-based
How it was run: as §2

Rattus norvegicus [20] = test: […] decrease in the accumulation of DOPA (3,4-dihydroxyphenylalanine) in non pretreated rat striatal brain at dose 0.25 umol/kg; type: functional; set-up: scale not given: the % may be the effect or the level left
How it was run: (§5)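 Male Sprague-Dawley rats (200–300 g) without reserpine. Test drug sc, or po by gavage after 18 h fast. NSD 1015 decarboxylase inhibition before decapitation. DOPA and 5-HTP in limbic and striatal regions measured by HPLC-electrochemical detection. Results given as percent of saline controls, mean ± SEM, n = 16 controls and 4 treated.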

Rattus norvegicus [21] = test: […] decrease in the accumulation of DOPA (3,4-dihydroxyphenylalanine) in rat striatal brain; partial response at 50 uM/Kg; type: functional, organism-based
How it was run: as §2

Rattus norvegicus [22] = test: […] decrease in the accumulation of DOPA (3,4-dihydroxyphenylalanine) in non pretreated rat limbic brain at dose 0.25 umol/kg; type: functional; set-up: scale not given: the % may be the effect or the level left
How it was run: as §5

Rattus norvegicus [23] = test: […] decrease in the accumulation of 5-HTP (5-Hydroxytryptophan) in non pretreated rat limbic brain at dose 0.25 umol/kg; type: functional; set-up: scale not given: the % may be the effect or the level left
How it was run: as §5

[24] = Plasma half life was determined in rats; type: ADME, organism-based; details: rat
How it was run: as §4

Rattus norvegicus [25] = species on record: Rattus norvegicus; test: […] decrease in the accumulation of 5-HTP (5-Hydroxytryptophan) in rat striatal brain; type: functional
How it was run: as §2

Rattus norvegicus [26] = test: […] decrease in the accumulation of 5-HTP (5-Hydroxytryptophan) in non pretreated rat striatal brain at dose 0.25 umol/kg; type: functional; set-up: scale not given: the % may be the effect or the level left
How it was run: as §5

Rattus norvegicus [27] = species on record: Rattus norvegicus; test: […] decrease in the accumulation of 5-HTP (5-Hydroxytryptophan) in rat hemispheral brain; type: functional
How it was run: as §2

Rattus norvegicus [28] = test: behavioral syndrome(flat body posture and forepaw treading) at 0.25 µmol/kg
[29] = Plasma clearance was determined for the compound in rats; type: ADME, organism-based; details: rat
How it was run: as §4

T1 sequence (P14416 whole entry): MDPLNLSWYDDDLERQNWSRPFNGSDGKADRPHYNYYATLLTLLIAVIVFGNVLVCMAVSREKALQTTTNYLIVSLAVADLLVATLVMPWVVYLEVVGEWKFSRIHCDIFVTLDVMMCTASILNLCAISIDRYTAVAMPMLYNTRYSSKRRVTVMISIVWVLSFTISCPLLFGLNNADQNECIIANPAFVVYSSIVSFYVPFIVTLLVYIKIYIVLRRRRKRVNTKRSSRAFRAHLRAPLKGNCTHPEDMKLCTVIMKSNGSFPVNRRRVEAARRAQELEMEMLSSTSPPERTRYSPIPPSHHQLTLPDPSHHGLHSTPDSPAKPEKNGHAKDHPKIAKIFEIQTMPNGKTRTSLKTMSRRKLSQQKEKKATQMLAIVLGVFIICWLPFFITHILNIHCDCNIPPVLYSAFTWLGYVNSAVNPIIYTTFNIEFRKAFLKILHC
T2 sequence (P28221 whole entry): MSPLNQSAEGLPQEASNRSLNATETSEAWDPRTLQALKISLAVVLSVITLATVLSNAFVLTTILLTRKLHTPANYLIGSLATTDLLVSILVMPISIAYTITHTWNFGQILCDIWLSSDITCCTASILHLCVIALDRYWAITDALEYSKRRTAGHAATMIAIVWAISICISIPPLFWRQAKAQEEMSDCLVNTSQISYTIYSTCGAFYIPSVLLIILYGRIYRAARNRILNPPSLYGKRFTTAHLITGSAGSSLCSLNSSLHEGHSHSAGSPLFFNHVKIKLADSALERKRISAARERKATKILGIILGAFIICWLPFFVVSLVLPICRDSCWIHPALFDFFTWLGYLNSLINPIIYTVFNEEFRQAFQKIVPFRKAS

Structure (SMILES)	Ki (D(2) dopamine receptor [1]) [nM]	Ki [2] [nM]	Ki (D(2) dopamine receptor [3]) [nM]	Ki (D(3) dopamine receptor) [nM]	Ki [4] [nM]	Ki [8] [nM]	No. of rats displaying DA syndrome (Rattus norvegicus [10])	bioavailability [15] [%]	ED50 (Rattus norvegicus [17])	ED50 (Rattus norvegicus [19])	ED50 (Rattus norvegicus [21])	half-life [24] [h]	ED50 (Rattus norvegicus [27]) [µmol/kg]	other results
CCCNC1CCc2cccc(OS(=O)(=O)C(F)(F)F)c2C1 (racemic)	108	15	> 413	691	2.8									
CCCN[C@@H]1CCc2ccc(OS(=O)(=O)C(F)(F)F)cc2C1.Cl				359	222	340	4							ED50 (Rattus norvegicus [5]): inactive; ED50 (Rattus norvegicus [6]): Weak activity; Counts/30 min (Rattus norvegicus [7]): 2153; Ki (D(2) dopamine receptor [9]): 50 nM; Ki [11]: 125 nM; ED50 (Rattus norvegicus [12]): inactive; ED50 (Rattus norvegicus [13]): Weak activity; ED50 (Rattus norvegicus [14]): inactive
CCCN(CCC)[C@@H]1CCc2cccc(O)c2C1					0.5		0	2.4	Weak activity	Weak activity	Weak activity	1.2	0.05	Locomotor activity (% of saline control) (Rattus norvegicus [16]): 64%; No. of rats with 5-HT syndrome (Rattus norvegicus [18]): 4; Control (Rattus norvegicus [20]): 80%; Control (Rattus norvegicus [22]): 94%; Control (Rattus norvegicus [23]): 50%; ED50 (Rattus norvegicus [25]): 0.047 µmol/kg; Control (Rattus norvegicus [26]): 48%; No. of rats with 5-HT syndrome (Rattus norvegicus [28]): 4
CCCN(CCC)C1CCc2cccc(OS(=O)(=O)C(F)(F)F)c2C1 (racemic)	62	12	> 413	273	0.8	127		11.2	Weak activity	Weak activity	Weak activity	1.5	13.8	clearance [29]: 57 mL/min/kg

Source: ChEMBL document CHEMBL1128298, “Synthesis and evaluation of pharmacological and pharmacokinetic properties of monopropyl analogs of 5-, 7-, and 8-[[(trifluoromethyl)sulfonyl]oxy]-2-aminotetralins: central dopamine and serotonin receptor activity” (J Med Chem, 1995)
